The target of assay [1] is 5-hydroxytryptamine receptor 2A (Rattus norvegicus, UniProt P14842). The experiment in a line: Binding affinity against 5-hydroxytryptamine 2A receptor. In short, it runs like this:
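Brain tissue homogenized in Tris-HCl 50 mM, MgCl2 10 mM, pH 7.4, then washed, incubated 15 min at 37 °C, and resuspended with 0.1% ascorbate and 10⁻⁵ M pargyline. Triplicate tubes held 5 mg wet tissue and 0.4 nM [³H]-ketanserin, with 1.0 μM cinanserin defining nonspecific binding. Incubated 15 min at 37 °C, then filtered. Ki = IC50/(1 + D*/KD*).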

Assay [2] concerns the target T1, 5-hydroxytryptamine receptor 2C (Rattus norvegicus, UniProt P08909).
T1 sequence (P08909 whole entry): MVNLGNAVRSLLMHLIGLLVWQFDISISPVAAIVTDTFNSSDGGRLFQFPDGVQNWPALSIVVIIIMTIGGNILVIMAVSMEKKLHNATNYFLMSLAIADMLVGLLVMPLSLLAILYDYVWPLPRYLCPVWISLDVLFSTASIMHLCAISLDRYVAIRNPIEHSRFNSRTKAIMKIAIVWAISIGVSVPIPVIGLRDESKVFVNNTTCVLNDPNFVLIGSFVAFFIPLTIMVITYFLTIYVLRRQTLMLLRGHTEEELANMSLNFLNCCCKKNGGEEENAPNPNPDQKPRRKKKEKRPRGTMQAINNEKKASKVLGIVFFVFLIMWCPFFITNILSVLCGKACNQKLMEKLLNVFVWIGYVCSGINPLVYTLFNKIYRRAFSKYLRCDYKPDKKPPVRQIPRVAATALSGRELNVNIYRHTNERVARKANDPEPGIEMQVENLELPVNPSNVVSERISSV
Briefly: Binding affinity against 5-hydroxytryptamine 2C receptor. The gist of the method:
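Washed brain membranes in Tris-HCl/MgCl2 pH 7.4 with ascorbate and pargyline. Triplicate tubes held 10 mg wet tissue, 1 nM [³H]-mesulergine, and 100 nM spiperone in every tube to block 5-HT2A sites. Nonspecific binding was defined with 1.0 μM mianserin. Incubated 15 min at 37 °C, then filtered and counted. Ki came from IC50 corrected for radioligand concentration and KD.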

Assay [3] has as its target Serotonin receptor 2a and 2c (5HT2A and 5HT2C) (Rattus norvegicus) (UniProt P08909+P14842). Briefly: Selectivity as the ratio of Ki value towards 5-hydroxytryptamine 2C receptor to that of 5-hydroxytryptamine 2A receptor. It counts as protein assay.

Each structure is given as a SMILES string. A value given as a limit tells only on which side of the number the result lay.

5-hydroxytryptamine receptor 2A, sequence (P14842 whole entry): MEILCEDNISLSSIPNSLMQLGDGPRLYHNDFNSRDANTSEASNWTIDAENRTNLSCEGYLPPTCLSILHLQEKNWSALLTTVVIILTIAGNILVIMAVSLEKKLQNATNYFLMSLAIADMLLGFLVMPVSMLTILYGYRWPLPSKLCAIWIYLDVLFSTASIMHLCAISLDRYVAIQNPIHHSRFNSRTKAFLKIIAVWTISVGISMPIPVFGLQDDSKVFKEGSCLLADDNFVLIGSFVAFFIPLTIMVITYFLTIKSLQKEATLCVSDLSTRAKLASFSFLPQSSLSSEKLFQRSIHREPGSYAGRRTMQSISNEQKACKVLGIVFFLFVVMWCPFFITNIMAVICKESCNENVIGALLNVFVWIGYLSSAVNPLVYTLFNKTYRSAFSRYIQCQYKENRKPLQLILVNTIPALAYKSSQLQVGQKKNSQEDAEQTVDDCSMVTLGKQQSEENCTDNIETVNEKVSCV
Serotonin receptor 2a and 2c (5HT2A and 5HT2C) (Rattus norvegicus), sequence (P14842 whole entry, looked up, one chain of several): as the sequence (P14842 whole entry) above

For orientation: Ki means the equilibrium dissociation constant of an inhibitor or competing ligand from its target. Low values mean tighter binding, high ones weaker binding. As for `O=C(c1ccccc1)C1CCN(CCCCc2ccccc2)CC1`, the Ki in assay [1] worked out at 10 nM; in assay [2] it was 2400 nM. Further, in assay [3], the Selectivity came out at 240.
Turning to `OC(c1ccccc1)C1CCN(CCc2ccccc2)CC1` (stereo unspecified) [GLEMANSERIN], the results for the Ki in assay [1] and in assay [2] were 2.5 nM and 830 nM, respectively. Further, the Selectivity in assay [3] is 330.
For `c1ccc(CCCCN2CCC(Cc3ccccc3)CC2)cc1`, in that order: 120 nM, 4120 nM and 34.
Consider `C(=C(\c1ccccc1)C1CCN(CCc2ccccc2)CC1)/c1ccccc1`, for which, in assay [1], the Ki was found to be 19 nM.
For the compound `c1ccc(CCN2CCC(=C(c3ccccc3)c3ccccc3)CC2)cc1`, the Ki in assay [1] was 6.9 nM; in assay [2], 29 nM. The Selectivity in assay [3] was found to be 4.
Consider `C(/Cc1ccccc1)=C(\c1ccccc1)C1CCN(CCCCc2ccccc2)CC1`, for which the Ki in assay [1] came out at 100 nM; in assay [2], 1390 nM. Also, in assay [3], the Selectivity is 14.
For `Fc1ccc(CC2CCN(CCc3ccccc3)CC2)cc1`, in that order: 18 nM, 2000 nM and 110.
`OC(c1ccc(F)cc1)C1CCN(CCCCc2ccccc2)CC1` (stereo unspecified): the Ki in assay [1] was found to be 126 nM; in assay [2] it was 6600 nM. Besides, the Selectivity in assay [3] is 52.
For `O=C(c1ccccc1)C1CCN(CCc2ccccc2)CC1`, in that order: 9.6 nM, 800 nM and 83.
For `Fc1ccc(CC2CCN(CCCCc3ccccc3)CC2)cc1`, in that order: 40 nM, 2740 nM and 70.
With `O=C(c1ccc(F)cc1)C1CCN(CCc2ccccc2)CC1`, the Ki in assay [1] was found to be 8.5 nM. The Selectivity in assay [3] is 17.
Regarding `O=C(c1ccccc1)N1CCN(CCCCc2ccccc2)CC1`, the Ki is 180 nM in assay [1] and 8520 nM in assay [2]. Besides, the Selectivity in assay [3] worked out at 47.
For `CN1CCC(C(=O)c2ccccc2)CC1`, in that order: 600 nM, over 10000 nM and over 16.
`O=C(c1ccc(F)cc1)C1CCN(CCCCc2ccccc2)CC1` had an inhibition constant (Ki) in assay [1] of 5.3 nM. For the same compound, in assay [3], the Selectivity amounted to 120.
As to `c1ccc(CCCCN2CCN(Cc3ccccc3)CC2)cc1`, the Ki in assay [1] is 240 nM; in assay [2], over 10000 nM. In addition, the Selectivity in assay [3] was over 40.
Regarding `CN1CCN(C(=O)c2ccccc2)CC1`, the Ki in assay [1] and in assay [2] was over 10000 nM in each case.
On to `c1ccc(CCN2CCC(Cc3ccccc3)CC2)cc1`, for which the results for the Ki in assay [1] and in assay [2] were 22 nM and 1760 nM, respectively. For the same compound, the Selectivity in assay [3] amounted to 80.
For `OC(c1ccc(F)cc1)C1CCN(CCc2ccccc2)CC1` (stereo unspecified), in that order: 3 nM, 1520 nM and 460.
For `O=c1[nH]c2ccccc2c(=O)n1CCN1CCC(C(c2ccccc2)c2ccccc2)CC1`, in that order: 18 nM, 52 nM and 3.
Consider `c1ccc(CCCCN2CCC(=C(c3ccccc3)c3ccccc3)CC2)cc1`, for which the values for the Ki in assay [1] and in assay [2] were 20 nM and 220 nM, respectively. Moreover, the Selectivity in assay [3] came out at 11.
For `O=c1[nH]c2ccccc2c(=O)n1CCN1CCN(C(c2ccccc2)c2ccccc2)CC1`, in that order: 65 nM, 635 nM and 10.
For `OC(c1ccccc1)C1CCN(CCCCc2ccccc2)CC1` (stereo unspecified), the Ki in assay [1] is 265 nM; in assay [2], over 10000 nM. In assay [3], the Selectivity was over 35.

The record behind these values is ChEMBL document CHEMBL1128287, “Ketanserin analogues: the effect of structural modification on 5-HT2 serotonin receptor binding” (J Med Chem, 1995).
